Assay [1] is described as follows: Inhibition of integrin alpha6-beta1 adhesion using K562 cells expressing alpha-6. Format: cell-based, Homo sapiens. The gist of the method:
(§1)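 BCECF-AM-labeled cells incubated 30 min at room temperature with inhibitor (1 nM–100 uM serial dilutions) or vehicle plus 1 mM MnCl2 in wells coated overnight at 4 °C with ligand; bound cells read at 530 nm. alpha4beta7: JY cells on CS-1–BSA 1 ug/mL; alpha5beta1: K562 on human 120 kD fibronectin fragment 5 ug/mL; alpha6beta1: alpha6-K562 on mouse laminin 20 ug/mL. IC50 from inhibition curves.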

Assay [2] concerns the target Intercellular adhesion molecule (ICAM-1), Integrin alpha-L/beta-2 (Homo sapiens, UniProt P05107+P05362+P20701). In words: Inhibition of ICAM-1 transfected CHO cell adhesion to integrin alphaL-beta2 of human JY cells. Format: cell-based.
Assay [3] can be described thus: Inhibition of integrin alpha1-beta1 adhesion using K562 cells expressing alpha-1. Format: cell-based, Homo sapiens.
Assay [4] concerns the target T1, Integrin alpha-4/beta-1 (Homo sapiens, UniProt P05556+P13612). In words: Inhibition of integrin alpha4-beta1 binding to VCAM-Ig. The class given is protein-complex assay.
Assay [5] deals with Integrin alpha-IIb/beta-3 (Homo sapiens, UniProt P05106+P08514). The assay is described as follows: Inhibition of integrin alphaIIb-beta3 adhesion to human citreated platelets.
Assay [6] has as its target T1, Integrin alpha-4/beta-1. In words: Inhibition of integrin alpha4-beta1 adhesion to Jurkat cells. The class given is cell-based. The gist of the method: (§2)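 BCECF-AM-labeled Jurkat cells (20 min, 37 °C) incubated 30 min with serial inhibitor dilutions or vehicle plus 1 mM MnCl2 in wells coated overnight at 4 °C with 1 ug/mL CS-1–BSA conjugate; after washing, bound cells read by fluorescence at 530 nm.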

In another assay the target is T2, Integrin alpha-4/beta-7 (Homo sapiens, UniProt P13612+P26010).
T2 sequence (P13612 whole entry): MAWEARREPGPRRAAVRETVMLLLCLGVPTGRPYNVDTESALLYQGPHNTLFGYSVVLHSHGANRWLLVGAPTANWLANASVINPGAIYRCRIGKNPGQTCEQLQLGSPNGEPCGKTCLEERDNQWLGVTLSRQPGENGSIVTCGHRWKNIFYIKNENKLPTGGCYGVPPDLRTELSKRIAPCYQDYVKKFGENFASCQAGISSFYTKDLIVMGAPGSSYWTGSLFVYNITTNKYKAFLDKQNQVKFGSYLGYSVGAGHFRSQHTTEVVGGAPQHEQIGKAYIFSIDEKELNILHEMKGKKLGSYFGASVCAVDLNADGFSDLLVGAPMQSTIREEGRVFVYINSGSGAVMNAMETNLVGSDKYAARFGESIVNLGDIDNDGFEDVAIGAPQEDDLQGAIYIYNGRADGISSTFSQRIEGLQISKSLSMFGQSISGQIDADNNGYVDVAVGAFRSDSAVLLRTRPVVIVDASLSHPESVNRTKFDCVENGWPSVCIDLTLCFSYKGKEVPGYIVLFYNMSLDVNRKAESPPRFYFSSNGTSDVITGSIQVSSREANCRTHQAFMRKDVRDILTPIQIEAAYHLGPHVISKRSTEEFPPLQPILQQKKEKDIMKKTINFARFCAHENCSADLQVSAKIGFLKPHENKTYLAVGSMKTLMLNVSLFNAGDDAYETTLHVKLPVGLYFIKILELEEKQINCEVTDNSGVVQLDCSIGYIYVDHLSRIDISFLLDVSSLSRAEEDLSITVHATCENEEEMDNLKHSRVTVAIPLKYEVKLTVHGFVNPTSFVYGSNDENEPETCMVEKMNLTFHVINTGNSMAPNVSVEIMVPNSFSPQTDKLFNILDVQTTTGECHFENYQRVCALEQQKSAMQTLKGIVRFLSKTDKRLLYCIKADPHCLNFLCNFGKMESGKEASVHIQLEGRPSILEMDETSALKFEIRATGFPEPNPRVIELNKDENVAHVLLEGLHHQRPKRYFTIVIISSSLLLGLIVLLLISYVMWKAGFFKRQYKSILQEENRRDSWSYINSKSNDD
T2 sequence (P26010 whole entry): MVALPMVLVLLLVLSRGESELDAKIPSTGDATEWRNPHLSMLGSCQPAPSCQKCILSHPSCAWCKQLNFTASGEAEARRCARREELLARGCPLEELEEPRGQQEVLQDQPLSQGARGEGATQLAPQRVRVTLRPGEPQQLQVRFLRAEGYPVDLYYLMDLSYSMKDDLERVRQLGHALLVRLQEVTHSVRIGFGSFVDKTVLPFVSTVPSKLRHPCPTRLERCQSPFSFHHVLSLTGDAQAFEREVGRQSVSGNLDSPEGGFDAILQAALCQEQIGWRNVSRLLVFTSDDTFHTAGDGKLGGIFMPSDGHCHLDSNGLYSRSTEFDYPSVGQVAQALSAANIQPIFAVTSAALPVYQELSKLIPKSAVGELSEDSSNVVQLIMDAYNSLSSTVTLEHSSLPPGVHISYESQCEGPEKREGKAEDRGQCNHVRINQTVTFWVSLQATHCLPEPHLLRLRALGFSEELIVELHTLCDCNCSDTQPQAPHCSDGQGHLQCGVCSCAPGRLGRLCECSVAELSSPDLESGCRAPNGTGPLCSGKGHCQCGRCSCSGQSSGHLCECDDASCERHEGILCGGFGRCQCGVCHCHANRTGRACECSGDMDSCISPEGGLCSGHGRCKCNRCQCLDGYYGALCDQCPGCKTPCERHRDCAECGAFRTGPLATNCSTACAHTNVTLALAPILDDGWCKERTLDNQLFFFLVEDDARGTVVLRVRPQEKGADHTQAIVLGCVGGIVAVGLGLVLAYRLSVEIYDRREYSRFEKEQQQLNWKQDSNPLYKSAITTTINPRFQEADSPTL
The assay is described as follows: Inhibition of integrin alpha4-beta7 adhesion to JY cells. Format: cell-based. The procedure, abridged:
as §1

The next assay deals with Integrin alpha-5/beta-1 (Homo sapiens, UniProt P05556+P08648). In words: Inhibition of integrin alpha5-beta1 adhesion to K562 cells. Format: cell-based. The procedure, abridged:
as §1

In assay [7] the target is T1, Integrin alpha-4/beta-1. In words: Inhibition of VCAM-Ig binding to integrin alpha4-beta1 of Jurkat cells. Format: cell-based.
Assay [8] has as its target T1, Integrin alpha-4/beta-1. The assay is described as follows: Inhibition of integrin alpha4-beta1 adhesion to Jurkat cells (No inhibition). Format: cell-based. The gist of the method:
as §2

Assay [9] deals with Integrin alpha1/beta1 (Homo sapiens). The assay is described as follows: Inhibition of integrin alpha1-beta1 adhesion using K562 cells expressing alpha-1.

A word on the IC50: it is the concentration that gives 50% inhibition. A high value points to a need for much substance.

Molecules are shown by their SMILES. *1 amine or outer side, *2 acyl side, *3 side chain or, on linkers, in order; H or OH if unused. Where a SMILES comes first, the peptide text is derived from it. [ ]: non-standard residue; d: D form. The star is where a group is joined. X1 = O=C(Cc1ccc(N[*:1])cc1)[*:2]; NH(2-Me-phenyl) = Cc1ccccc1N*; PhAc = O=C(Cc1ccccc1)*; CO = O=C([*:1])[*:2]; Ahx = NCCCCCC(=O)O A value given as a limit tells only on which side of the number the result lay.

Chain of Intercellular adhesion molecule (ICAM-1), Integrin alpha-L/beta-2 (P20701 whole entry): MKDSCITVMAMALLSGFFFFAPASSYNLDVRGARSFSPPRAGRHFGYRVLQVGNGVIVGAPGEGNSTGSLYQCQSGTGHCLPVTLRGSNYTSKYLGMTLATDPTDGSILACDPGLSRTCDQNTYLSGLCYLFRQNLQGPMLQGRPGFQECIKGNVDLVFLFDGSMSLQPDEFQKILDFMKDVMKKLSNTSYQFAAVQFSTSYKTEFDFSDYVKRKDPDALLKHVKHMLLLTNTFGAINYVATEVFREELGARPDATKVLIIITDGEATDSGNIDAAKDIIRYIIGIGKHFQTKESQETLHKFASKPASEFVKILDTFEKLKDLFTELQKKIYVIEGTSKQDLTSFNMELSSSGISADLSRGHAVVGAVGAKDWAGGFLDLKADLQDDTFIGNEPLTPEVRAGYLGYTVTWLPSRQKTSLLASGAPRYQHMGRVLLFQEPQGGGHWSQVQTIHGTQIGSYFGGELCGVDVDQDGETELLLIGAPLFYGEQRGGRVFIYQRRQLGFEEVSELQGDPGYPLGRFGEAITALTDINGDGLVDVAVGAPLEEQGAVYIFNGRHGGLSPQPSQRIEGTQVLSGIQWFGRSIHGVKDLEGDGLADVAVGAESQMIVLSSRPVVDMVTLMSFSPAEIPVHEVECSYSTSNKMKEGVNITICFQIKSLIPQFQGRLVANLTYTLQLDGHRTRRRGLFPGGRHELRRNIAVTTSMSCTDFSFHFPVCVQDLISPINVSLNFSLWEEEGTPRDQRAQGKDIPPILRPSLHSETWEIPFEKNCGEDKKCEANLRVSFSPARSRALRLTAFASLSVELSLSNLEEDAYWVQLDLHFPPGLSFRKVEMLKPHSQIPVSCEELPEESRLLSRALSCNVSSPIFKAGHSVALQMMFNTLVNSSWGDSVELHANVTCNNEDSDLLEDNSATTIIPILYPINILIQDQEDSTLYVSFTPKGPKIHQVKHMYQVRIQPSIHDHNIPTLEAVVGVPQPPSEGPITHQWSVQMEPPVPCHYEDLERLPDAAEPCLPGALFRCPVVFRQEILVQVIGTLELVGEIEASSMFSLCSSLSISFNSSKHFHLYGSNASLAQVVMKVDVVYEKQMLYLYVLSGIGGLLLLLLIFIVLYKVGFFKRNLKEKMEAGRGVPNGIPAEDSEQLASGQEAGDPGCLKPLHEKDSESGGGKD
Chain of Intercellular adhesion molecule (ICAM-1), Integrin alpha-L/beta-2 (P05362 whole entry): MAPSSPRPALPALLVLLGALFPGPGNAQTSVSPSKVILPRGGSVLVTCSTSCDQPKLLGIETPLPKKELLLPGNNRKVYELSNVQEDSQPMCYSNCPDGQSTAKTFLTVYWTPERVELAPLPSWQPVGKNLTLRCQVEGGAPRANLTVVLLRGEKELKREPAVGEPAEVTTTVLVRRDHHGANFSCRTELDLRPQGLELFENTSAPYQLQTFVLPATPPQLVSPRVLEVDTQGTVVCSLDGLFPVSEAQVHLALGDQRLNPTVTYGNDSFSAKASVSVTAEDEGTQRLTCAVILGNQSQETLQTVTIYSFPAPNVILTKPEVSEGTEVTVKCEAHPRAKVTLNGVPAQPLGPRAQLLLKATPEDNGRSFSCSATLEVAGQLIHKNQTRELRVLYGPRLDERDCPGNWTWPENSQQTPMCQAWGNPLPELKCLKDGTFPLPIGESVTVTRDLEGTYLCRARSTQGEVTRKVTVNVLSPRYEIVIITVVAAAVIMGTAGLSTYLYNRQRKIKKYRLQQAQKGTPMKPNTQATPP
Chain of Intercellular adhesion molecule (ICAM-1), Integrin alpha-L/beta-2 (P05107 whole entry): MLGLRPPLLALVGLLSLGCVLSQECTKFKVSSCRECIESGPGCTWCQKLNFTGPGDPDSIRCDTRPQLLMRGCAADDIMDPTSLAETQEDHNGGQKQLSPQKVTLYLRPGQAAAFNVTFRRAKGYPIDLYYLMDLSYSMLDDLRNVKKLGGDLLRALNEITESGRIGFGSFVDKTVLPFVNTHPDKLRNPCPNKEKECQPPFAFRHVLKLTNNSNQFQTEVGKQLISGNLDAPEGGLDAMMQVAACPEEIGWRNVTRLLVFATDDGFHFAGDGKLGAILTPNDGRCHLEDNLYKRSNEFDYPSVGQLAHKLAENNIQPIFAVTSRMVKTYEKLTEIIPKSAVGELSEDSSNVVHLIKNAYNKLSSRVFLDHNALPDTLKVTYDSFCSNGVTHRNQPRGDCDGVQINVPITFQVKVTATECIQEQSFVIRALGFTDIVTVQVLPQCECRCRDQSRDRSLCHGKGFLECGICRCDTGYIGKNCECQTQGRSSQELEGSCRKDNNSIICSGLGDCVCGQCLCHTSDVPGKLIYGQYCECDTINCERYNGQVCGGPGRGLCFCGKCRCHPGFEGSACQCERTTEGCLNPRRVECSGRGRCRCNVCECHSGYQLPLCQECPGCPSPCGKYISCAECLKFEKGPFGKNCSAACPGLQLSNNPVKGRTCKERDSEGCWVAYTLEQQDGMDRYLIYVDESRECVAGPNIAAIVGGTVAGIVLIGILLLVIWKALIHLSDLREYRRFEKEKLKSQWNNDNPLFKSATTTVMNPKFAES
T1 sequence (P05556 whole entry, one chain of several): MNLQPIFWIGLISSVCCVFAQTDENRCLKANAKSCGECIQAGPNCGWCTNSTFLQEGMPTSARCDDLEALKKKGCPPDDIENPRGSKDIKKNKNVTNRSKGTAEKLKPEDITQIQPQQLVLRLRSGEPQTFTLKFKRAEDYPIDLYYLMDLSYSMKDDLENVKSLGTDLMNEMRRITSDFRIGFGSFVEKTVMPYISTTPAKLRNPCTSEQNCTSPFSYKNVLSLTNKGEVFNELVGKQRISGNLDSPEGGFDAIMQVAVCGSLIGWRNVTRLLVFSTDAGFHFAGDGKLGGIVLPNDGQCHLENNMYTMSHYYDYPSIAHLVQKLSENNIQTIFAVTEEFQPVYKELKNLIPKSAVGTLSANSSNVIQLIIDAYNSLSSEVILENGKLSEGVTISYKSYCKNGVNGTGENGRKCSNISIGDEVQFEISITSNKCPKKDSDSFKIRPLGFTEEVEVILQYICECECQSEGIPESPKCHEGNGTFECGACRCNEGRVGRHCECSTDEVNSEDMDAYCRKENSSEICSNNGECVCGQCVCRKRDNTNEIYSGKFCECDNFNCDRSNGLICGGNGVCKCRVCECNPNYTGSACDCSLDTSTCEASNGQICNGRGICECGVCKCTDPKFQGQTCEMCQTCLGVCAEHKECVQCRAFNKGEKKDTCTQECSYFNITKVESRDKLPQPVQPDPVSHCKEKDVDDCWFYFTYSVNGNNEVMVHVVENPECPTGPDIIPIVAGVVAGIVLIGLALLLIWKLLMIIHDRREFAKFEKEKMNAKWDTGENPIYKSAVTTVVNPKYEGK
Chain of Integrin alpha-IIb/beta-3 (P05106 27-788 limits assumed): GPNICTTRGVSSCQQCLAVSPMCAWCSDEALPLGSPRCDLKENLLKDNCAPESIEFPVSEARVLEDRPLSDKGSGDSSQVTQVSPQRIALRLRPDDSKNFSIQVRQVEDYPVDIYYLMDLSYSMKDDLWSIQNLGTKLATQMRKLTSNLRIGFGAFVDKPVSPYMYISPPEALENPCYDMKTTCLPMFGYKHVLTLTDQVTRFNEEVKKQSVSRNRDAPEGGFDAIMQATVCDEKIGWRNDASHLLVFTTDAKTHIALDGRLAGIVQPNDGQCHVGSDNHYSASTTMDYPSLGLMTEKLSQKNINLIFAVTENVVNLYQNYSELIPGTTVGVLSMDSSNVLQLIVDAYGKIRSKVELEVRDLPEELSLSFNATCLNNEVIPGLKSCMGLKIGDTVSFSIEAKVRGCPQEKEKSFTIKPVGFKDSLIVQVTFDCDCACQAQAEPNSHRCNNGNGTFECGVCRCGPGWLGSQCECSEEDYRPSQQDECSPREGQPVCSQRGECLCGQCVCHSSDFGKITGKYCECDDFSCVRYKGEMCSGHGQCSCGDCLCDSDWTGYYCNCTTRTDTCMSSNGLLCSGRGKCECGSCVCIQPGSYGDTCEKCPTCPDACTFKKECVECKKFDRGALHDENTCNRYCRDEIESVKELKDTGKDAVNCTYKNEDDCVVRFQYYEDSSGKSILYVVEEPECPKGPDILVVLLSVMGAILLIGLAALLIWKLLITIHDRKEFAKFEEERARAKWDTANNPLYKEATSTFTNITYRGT
Chain of Integrin alpha-IIb/beta-3 (P08514 32-887 limits assumed): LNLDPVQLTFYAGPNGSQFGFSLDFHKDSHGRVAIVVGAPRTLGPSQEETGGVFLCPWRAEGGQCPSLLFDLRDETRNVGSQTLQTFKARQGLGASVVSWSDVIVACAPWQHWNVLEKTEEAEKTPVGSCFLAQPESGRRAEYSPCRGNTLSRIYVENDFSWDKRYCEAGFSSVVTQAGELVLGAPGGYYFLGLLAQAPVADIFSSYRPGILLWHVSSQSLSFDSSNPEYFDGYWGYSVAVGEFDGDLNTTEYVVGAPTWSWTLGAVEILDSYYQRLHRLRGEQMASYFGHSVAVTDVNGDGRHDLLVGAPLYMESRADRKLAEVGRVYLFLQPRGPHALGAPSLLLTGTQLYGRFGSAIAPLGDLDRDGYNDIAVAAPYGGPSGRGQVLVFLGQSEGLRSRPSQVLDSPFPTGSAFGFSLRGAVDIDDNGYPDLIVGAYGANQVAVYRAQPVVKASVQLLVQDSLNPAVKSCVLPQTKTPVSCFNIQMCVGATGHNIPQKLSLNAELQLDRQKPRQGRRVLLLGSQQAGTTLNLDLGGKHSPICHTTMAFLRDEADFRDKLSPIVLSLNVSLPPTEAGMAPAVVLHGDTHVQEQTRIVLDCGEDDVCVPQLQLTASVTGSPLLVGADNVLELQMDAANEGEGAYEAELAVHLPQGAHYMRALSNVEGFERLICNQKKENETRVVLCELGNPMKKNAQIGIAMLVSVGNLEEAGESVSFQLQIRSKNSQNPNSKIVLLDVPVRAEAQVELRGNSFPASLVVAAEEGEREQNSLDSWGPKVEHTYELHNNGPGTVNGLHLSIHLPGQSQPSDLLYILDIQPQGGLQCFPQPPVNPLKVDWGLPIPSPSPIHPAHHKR
Chain of Integrin alpha-IIb/beta-3 (P08514 891-1039 limits assumed): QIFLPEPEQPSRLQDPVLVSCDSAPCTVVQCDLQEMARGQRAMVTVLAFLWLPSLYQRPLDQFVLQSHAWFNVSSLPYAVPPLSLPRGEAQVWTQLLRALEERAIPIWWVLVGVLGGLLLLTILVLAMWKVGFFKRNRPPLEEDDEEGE

For `Cc1ccccc1NC(=O)Nc1ccc(CC(=O)N[C@@H](CC(C)C)C(=O)N[C@@H](CC(=O)O)C(=O)O)cc1`, the IC50 is > 100000 nM in [1]; > 100000 nM in [2]; > 100000 nM in assay [3]; 18 nM at Integrin alpha-4/beta-1 [4]; > 100000 nM in [5]; 68 nM against Integrin alpha-4/beta-1 [6]. Besides, the IC50 against Integrin alpha-4/beta-7 was 59000 nM; on Integrin alpha-5/beta-1, > 100000 nM.

As for `Cc1ccccc1NC(=O)Nc1ccc(CC(=O)O)cc1`, the IC50 entry on Integrin alpha-4/beta-1 [7] is reported as “No inhibition”; on Integrin alpha-4/beta-1 [8] it was “Not Active”.

Take `CC(C)C[C@H](NC(=O)Cc1ccc(NC(=O)Nc2ccccc2)cc1)C(=O)N[C@@H](CC(=O)O)C(=O)N[C@H](C(=O)O)C(C)C`: the IC50 on Integrin alpha-4/beta-1 [4] stood at 3 nM; against Integrin alpha-4/beta-1 [6] it was 30 nM.

As to `CC(C)C[C@H](NC(=O)Cc1ccc(NC(=O)c2ccccc2)cc1)C(=O)N[C@@H](CC(=O)O)C(=O)N[C@H](C(=O)O)C(C)C`, the IC50 on Integrin alpha-4/beta-1 [4] was determined as 295 nM; on Integrin alpha-4/beta-1 [6] it was 3250 nM.

For the molecule `CC(C)C[C@H](NC(=O)Cc1ccc(O)cc1)C(=O)N[C@@H](CC(=O)O)C(=O)N[C@H](C(=O)O)C(C)C`, the values for the IC50 on Integrin alpha-4/beta-1 [4] and against Integrin alpha-4/beta-1 [6] were 430 nM and 5000 nM, respectively.

As to `Cc1ccccc1NC(=O)Nc1ccc(CC(=O)N[C@@H](CC(C)C)C(=O)N[C@@H](CC(=O)O)C(=O)N[C@H](C(=O)O)C(C)C)cc1`, the IC50 is > 100000 nM in assay [1]; > 50000 nM in assay [2]; 0.6 nM at Integrin alpha-4/beta-1 [4]; > 100000 nM in assay [5]; 6 nM at Integrin alpha-4/beta-1 [6]; > 100000 nM in assay [9]. The IC50 at Integrin alpha-4/beta-7 is 8000 nM; against Integrin alpha-5/beta-1, > 100000 nM.

Take `Cc1ccccc1NC(=O)Nc1ccc(CC(=O)N[C@@H](CC(C)C)C(=O)O)cc1`: the results for the IC50 entry on Integrin alpha-4/beta-1 [7] and against Integrin alpha-4/beta-1 [8] were “No inhibition” and “Not Active”, respectively.

In the case of `CC(C)C[C@H](NC(=O)Cc1ccc(NC(=O)OCc2ccccc2)cc1)C(=O)N[C@@H](CC(=O)O)C(=O)N[C@H](C(=O)O)C(C)C`, the IC50 at Integrin alpha-4/beta-1 [4] came to 30 nM; against Integrin alpha-4/beta-1 [6], 200 nM.

As for `CC[C@H](C)[C@H](N)C(=O)N[C@@H](CC(C)C)C(=O)N[C@@H](CC(=O)O)C(=O)N[C@H](C(=O)O)C(C)C` (H-ILDV-OH), the figures for the IC50 at Integrin alpha-4/beta-1 [4] and on Integrin alpha-4/beta-1 [6] were 66000 nM and 175000 nM, respectively.

On to `CC(C)C[C@H](NC(=O)[C@@H](N)Cc1ccc(O)cc1)C(=O)N[C@@H](CC(=O)O)C(=O)N[C@H](C(=O)O)C(C)C` (H-YLDV-OH), for which the IC50 on Integrin alpha-4/beta-1 [4] came out at 12600 nM; on Integrin alpha-4/beta-1 [6] it was 51000 nM.

In the case of `CC(C)C[C@H](NC(=O)Cc1ccccc1)C(=O)N[C@@H](CC(=O)O)C(=O)N[C@H](C(=O)O)C(C)C` (PhAc-Leu-Asp-Val-OH), the concentration for half-maximal inhibition (IC50) was found to be 1000 nM at Integrin alpha-4/beta-1 [4] and 40000 nM at Integrin alpha-4/beta-1 [6].

In the case of `Cc1ccccc1NC(=O)Nc1ccc(CC(=O)N[C@@H](CCCCNC(=O)CCCCCN)C(=O)N[C@@H](CC(=O)O)C(=O)N[C@H](C(=O)N2CCC[C@H]2C(=O)O)C(C)C)cc1` ({NH(2-Me-phenyl)-CO}-[X1]K(Ahx)DVP-OH), the IC50 on Integrin alpha-4/beta-1 [4] came to 4 nM; at Integrin alpha-4/beta-1 [6] it was 20 nM.

For `Cc1ccccc1NC(=O)Nc1ccc(CC(=O)N[C@@H](CC(C)C)C(=O)N[C@@H](CC(=O)O)C(=O)N[C@H](C(=O)N2CCC[C@H]2C(N)=O)C(C)C)cc1` ({NH(2-Me-phenyl)-CO}-[X1]LDVP-NH2), the IC50 at Integrin alpha-4/beta-1 [4] was 1 nM; on Integrin alpha-4/beta-1 [6], 8 nM.

As to `Cc1ccccc1NC(=O)Nc1ccc(CC(=O)N[C@@H](CC(C)C)C(=O)N[C@@H](CC(=O)O)C(=O)N[C@H](C(=O)N2CCC[C@H]2C(=O)O)C(C)C)cc1` ({NH(2-Me-phenyl)-CO}-[X1]LDVP-OH), the IC50 was > 100000 nM in [1]; > 100000 nM in assay [2]; > 100000 nM in [3]; > 100000 nM in assay [5]; 2000 nM against Integrin alpha-4/beta-7.

Turning to `Cc1ccccc1NC(=O)Nc1ccc(CC(=O)N[C@@H](CC(C)C)C(=O)N[C@@H](CC(=O)O)C(=O)N[C@H](C(=O)N2CCC[C@H]2C(=O)N[C@@H](CO)C(=O)N[C@H](C(=O)O)[C@@H](C)O)C(C)C)cc1` ({NH(2-Me-phenyl)-CO}-[X1]LDVPST-OH), the IC50 on Integrin alpha-4/beta-1 [4] was 1 nM; against Integrin alpha-4/beta-1 [6] it was 5 nM.

Source of the values: ChEMBL document CHEMBL1132287, “Selective, tight-binding inhibitors of integrin alpha4beta1 that inhibit allergic airway responses” (J Med Chem, 1999).
